Results gathered from unrelated publications.
Protocols differ between the studies behind these lines.
Target: Phosphatidylinositol 4,5-bisphosphate 3-kinase catalytic subunit gamma isoform (PIK3CG, Homo sapiens, UniProt P48736)

Cc1cc(NC(=O)c2cccc3cc(-c4cccc5[nH]nc(N)c45)ccc23)ccc1F  activity vs control (enzyme activity, inhibitor; 0.1 µM): 97%
COc1cc(-c2cc(-c3ccc(N4CCNCC4)cc3)cnc2C)cc(OC)c1OC  inhibition (enzyme activity, inhibitor; 1 µM): 11%
COc1cc(Cl)c(C(=O)N[C@@H](CN[C@H]2CC[C@@H](N)CC2)Cc2ccc(C#N)cc2)cc1-c1ccc(CN[C@H](C)c2ccc(C)cc2)o1  remaining activity (enzyme activity, inhibitor; 1 µM): 102%
CC(C)CCn1c(SCC(=O)Nc2ccccc2C(F)(F)F)nc2nccnc2c1=O  inhibition (enzyme activity, inhibitor; 10 µM): < 20%
Cc1cc(-n2nc(Cc3cc(F)cc(C(F)(F)F)c3)nc2C)ccc1C(N)=O  remaining binding (cell-free assay, competition with immobilised ligand; 1 µM): 79%
CS(=O)(=O)Nc1cc(-c2ccc3ncnc(Nc4ccc(F)c(Cl)c4)c3c2)cnc1Cl  inhibition (enzyme activity, inhibitor, FRET; 10 µM): 90 to 100%
CCc1ccccc1C(=O)Nc1n[nH]c2c(C)c(F)c(C3C(C#N)=C(C)N(C)C(C)=C3C#N)cc12  remaining binding (cell-free assay, competition with immobilised ligand; 1 µM): 100%
Cc1cnc(NC2CCOCC2)nc1-n1cnc(C(=O)NC(CN)c2cc(F)cc(Cl)c2)c1 (stereo not drawn)  remaining activity (enzyme activity, inhibitor, radiometric; 1 µM): 100%
CO[C@@H](C)c1c(Nc2ccc([C@@H](N(C)C(=O)C3CCS(=O)(=O)CC3)C(F)(F)F)cc2)cnc2cc(Cl)nn12  remaining binding (cell-free assay, competition with immobilised ligand; 1 µM): 87%
O=C(CSc1nc2nccnc2c(=O)n1CCc1ccccc1)Nc1ccccc1  inhibition (enzyme activity, inhibitor; 10 µM): < 20%
CS(=O)(=O)c1cc(C2(NC(=O)c3cncc4c3cnn4-c3ccc(F)cc3)CC2)ccn1  remaining binding (cell-free assay, competition with immobilised ligand; 1 µM): 82%
O=S(=O)(Nc1cc(Sc2ncn[nH]2)c(O)c2ccccc12)c1ccc(-c2ccccc2)cc1  remaining activity (enzyme activity, inhibitor; 1 µM): ≥ 75%
